Sequences and labels used below:
B1: tRNA (parent)
chain: GUUCCGUUGGCGUAAUGGUAACGCGUCUCCCUCCUAAGGAGAAGACUGCGGGUUCGAGUCCCGUACGGAACG

This note sets out measurements from the RNAGym collection of RNA variant scans (doi:10.1126/science.aae0568).

Variants at the floor of the assay were thinned out.

In the data set the parent is B1. As to the kind of experiment: yeast fitness relative to wild type (ratio to wild type); higher = fitter; tRNA-Arg(CCU), competitive growth, 37 C, YPD. The method in brief: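 Amplicons of the tRNA-Arg(CCU) gene were sequenced, 100-nucleotide paired-end, from the start population and from each end population of a pooled yeast competition. The competition, in six parallel replicates, lasted 24 hours in YPD at 37°C. Fitness relative to wild type was calculated from changes in genotype frequencies. Genotypes had to have ≥ 100 starting reads, and estimates < 0.5 were set to 0.5.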
As to C22A A70U, the yeast fitness is 1.01.
As to C22A C24A U54A, the yeast fitness is ≤ 0.5.
Regarding C22G G41C A65U, the yeast fitness was ≤ 0.5.
In the case of C22G A37U A43U, the yeast fitness was found to be 0.502.
For C22A G63A, the yeast fitness was 0.983.
Consider C22G C49G U64G A65G A70U, for which the yeast fitness was ≤ 0.5.
As to C22G G23A C30G A65C, the yeast fitness was 0.535.
Under C22G A43G stands 0.702; under C22G A43C, 0.708.
To C22G U47C U53G belongs 0.551; to C22A C31G A37G G38C A43G G58C, 0.532; to C22G A45G U53A C66G, 0.565.
As for C22A U28G G58C, the yeast fitness was ≤ 0.5.
Regarding C22A C31U A43U, the yeast fitness is 0.623.
For C22G C46A C49U G68A, the yeast fitness is ≤ 0.5.
Under C22G U53A G68C stands ≤ 0.5.
Under C22A G23A A37G U54G stands ≤ 0.5.
Consider C22A U28C A42G U47A, for which the yeast fitness worked out at 0.64.
C22A C33A G39C: the yeast fitness was ≤ 0.5.
For the variant C22A G25A, the yeast fitness is 0.992.
Under C22G U26C C33U A37U A40C stands ≤ 0.5; under C22A G25A A65U, 0.684; under C22A G48A G51A, 0.582.
Under C22G C30A A45G stands ≤ 0.5.
Consider C22G G63A C66U, for which the yeast fitness turned out to be 0.593.
To C22G C24U G44C belongs 0.59; to C22G C24U G44A, 0.555.
In the case of C22G C30G A70U, the yeast fitness came to 0.601.
As for C22U A37U, the yeast fitness is 0.694.
For the variant C22U A37C, the yeast fitness is 0.593.
To C22A A69C belongs 0.874; to C22G C31U C49U, 0.989; to C22U A37U G58A A69C, ≤ 0.5.
On to C22G A36G A37C C46A C49G, for which the yeast fitness was ≤ 0.5.
As to C22A G50C, the yeast fitness was determined as 0.627.
For the variant C22G C31G U54G, the yeast fitness is 0.595.
For C22G A43C C46A C61G A70C, the yeast fitness was ≤ 0.5.
To C22G C34U C60U C62U A70C belongs ≤ 0.5; to C22G A70G, 0.86.
For the variant C22G U26A C30A A42U, the yeast fitness is 0.692.
Regarding C22G C49U A57C, the yeast fitness is 0.594.
Consider C22G C24U A37C, for which the yeast fitness was ≤ 0.5.
With C22G C34A C66A, the yeast fitness came to 0.703.
As for C22A U53G G56C G67C, the yeast fitness is ≤ 0.5.
Take C22A G23A C33U C34G C60G G67A: the yeast fitness was ≤ 0.5.
Turning to C22A G48C G51A C55A C66A, the yeast fitness is ≤ 0.5.
For the variant C22G C27G C29G C49U, the yeast fitness is ≤ 0.5.
Under C22A U28G G67U stands ≤ 0.5; under C22G C27U C33A A36C A43G C55G, ≤ 0.5; under C22A G23C C49G, ≤ 0.5.
Consider C22A C24G A36G G39C C55U C66U, for which the yeast fitness amounted to 0.513.
As to C22G C30G G50A A57U A70G, the yeast fitness is ≤ 0.5.
Regarding C22G C27U U59A, the yeast fitness came to 0.571.
To C22U A37C G52C C62U belongs ≤ 0.5; to C22G C46U C66G, ≤ 0.5.
In the case of C22A C49G G67A, the yeast fitness is ≤ 0.5.
Take C22A C29G C33U A70C: the yeast fitness was ≤ 0.5.
C22G U59A C66A: the yeast fitness turned out to be 0.554.
With C22G C49U C61A, the yeast fitness is 0.69.
On to C22U A37G A45U G52A U54C, for which the yeast fitness was ≤ 0.5.
Regarding C22A C30U C31G, the yeast fitness came out at 0.551.
As for C22G U26G G44A C55G G63C, the yeast fitness was ≤ 0.5.
As for C22G C31U G39A, the yeast fitness turned out to be 0.636.
To C22A G23C belongs 0.535; to C22G G23C, 0.779.
Regarding C22G G23U, the yeast fitness amounted to 0.73.
For the variant C22G C30U A37G A43U, the yeast fitness amounted to 0.549.
Regarding C22G A37C A42G, the yeast fitness was ≤ 0.5.
Take C22A C49A C61U: the yeast fitness is ≤ 0.5.
Regarding C22G C29G C46U, the yeast fitness was 0.568.
C22A U47A C66A: the yeast fitness is ≤ 0.5.
Consider C22G G25C, for which the yeast fitness is 0.977.
As to C22G G25A, the yeast fitness is 0.993.
With C22G U35G A40C, the yeast fitness is ≤ 0.5.
In the case of C22G C27G C30A U32G C55G, the yeast fitness is ≤ 0.5.
To C22G C34U C66U belongs ≤ 0.5; to C22G A36G C55G, ≤ 0.5.
Under C22G C61A A69U stands 0.573.
For the variant C22U A37G G48C C55U, the yeast fitness turned out to be 0.64.
Consider C22G C27G C31G C60U, for which the yeast fitness was ≤ 0.5.
To C22G A57G C61A belongs ≤ 0.5; to C22A C29A A43U, ≤ 0.5; to C22G C55A C60A, ≤ 0.5.
For C22U A37G A45U G52A C62G A70U, the yeast fitness was ≤ 0.5.
As for C22A C33U U54G, the yeast fitness was ≤ 0.5.
Consider C22A G23C C27U, for which the yeast fitness was ≤ 0.5.
Consider C22A C60A C61G, for which the yeast fitness stood at 0.565.
As for C22A C27G A36G, the yeast fitness was ≤ 0.5.
Take C22G C24G C29U C33U A37C G52A C66U: the yeast fitness came out at 0.548.
For C22U A37U C49A C62U, the yeast fitness amounted to 0.598.
Turning to C22G C29G C46U C66U, the yeast fitness is ≤ 0.5.
Under C22G U28C stands 0.853.
Under C22G U35G stands 0.62; under C22G U35A, 0.614; under C22G A45U G48C, 0.511.
To C22G C29U C31A A65G belongs ≤ 0.5; to C22G C24G G50A C66U A69C, ≤ 0.5; to C22G A36C, 0.585.
As to C22A G23C C49G C60U, the yeast fitness is ≤ 0.5.
To C22G C30G G50A A57U belongs ≤ 0.5; to C22G C34A C49A, 0.818.
For the variant C22G C34G U35A A36U C55U, the yeast fitness was ≤ 0.5.
As to C22G C31G U53A, the yeast fitness is ≤ 0.5.
To C22G C29A A37U C49A belongs ≤ 0.5; to C22G, 0.988; to C22U, 0.908.
Regarding C22A U47A G63C, the yeast fitness is ≤ 0.5.
To C22G C27G C29G C34A G44C G56A A57G belongs 0.529.
Regarding C22G G25A U53C, the yeast fitness was ≤ 0.5.
With C22G A42C C66G G67U, the yeast fitness was ≤ 0.5.
Regarding C22A C46A A65U, the yeast fitness is 0.687.
For C22G G44C U47C A70C, the yeast fitness is ≤ 0.5.
Turning to C22G G39C U59G C66U, the yeast fitness came to 0.504.
Turning to C22A C24G A36G G39C C55U, the yeast fitness was ≤ 0.5.
Under C22G C29G C33U A42G G50A C66U stands ≤ 0.5; under C22G A42C, 0.635.
As to C22G C31A A43G A57C A65U, the yeast fitness is ≤ 0.5.
Under C22G C34G A70C stands 0.608; under C22G U32A C60A A69C, 0.619; under C22G U59A A69G, ≤ 0.5.
Under C22G U28A C31G C55A stands ≤ 0.5; under C22A C30U A69C, ≤ 0.5; under C22G C31G A57C A69C, ≤ 0.5.
C22G C33A A36C A43G C55G: the yeast fitness worked out at 0.595.
To C22G G41C belongs 0.814; to C22A U47A A70G, 0.577; to C22A G51C C66U, ≤ 0.5.
Take C22G C24G U47C: the yeast fitness came to 0.642.
As for C22A G48A C49U G50A G51C U64A A70C, the yeast fitness stood at 0.563.
In the case of C22G G25C A43G, the yeast fitness stood at 0.584.
As for C22G C27G C29G C34A A36G A43U A65U, the yeast fitness is ≤ 0.5.
Turning to C22U A37G A45U, the yeast fitness is 0.547.
Consider C22G U28A C31G A45G C55A G68C, for which the yeast fitness was ≤ 0.5.
As for C22G A43C C55G, the yeast fitness was 0.577.
On to C22G C30G G68A, for which the yeast fitness is ≤ 0.5.
In the case of C22U A37U U53G, the yeast fitness was ≤ 0.5.
With C22G G44A, the yeast fitness was 0.846.
Regarding C22A G51C A57U, the yeast fitness is 0.624.
For C22A C27A U59C, the yeast fitness turned out to be 0.586.
Consider C22G U53C A65C, for which the yeast fitness amounted to 0.558.
Take C22A U32A C33U G39A A43C A69C: the yeast fitness was ≤ 0.5.
In the case of C22G C30U A37G A43U G68U, the yeast fitness was ≤ 0.5.
To C22G A45C A57U C62A belongs 0.716.
On to C22A A69U A70C, for which the yeast fitness amounted to 0.685.
Take C22G C34U C46A C62U: the yeast fitness was 0.611.
On to C22A G23C A36C C60G A65C, for which the yeast fitness was ≤ 0.5.
To C22G C33A A36C A43U C55G belongs ≤ 0.5; to C22A C30G C34G, ≤ 0.5; to C22G C24U C29U A42U, ≤ 0.5.
For C22A C30U A42C A57U G67A A70U, the yeast fitness was ≤ 0.5.
For the variant C22G A37U A43U A65C, the yeast fitness was ≤ 0.5.
With C22G C49G, the yeast fitness came to 0.664.
Consider C22G C49A, for which the yeast fitness was 0.682.
As for C22G C49U, the yeast fitness stood at 0.986.
For the variant C22A G51C G68C, the yeast fitness is ≤ 0.5.
Take C22G C27G A37G G38A: the yeast fitness was 0.532.
In the case of C22G C33U, the yeast fitness was 0.713.
C22G C27U C30U A37G A43U G67A: the yeast fitness is ≤ 0.5.
In the case of C22A G25A G44A, the yeast fitness amounted to 0.65.
Take C22G C30A C66A: the yeast fitness is ≤ 0.5.
Consider C22A G51C A69U, for which the yeast fitness amounted to 0.74.
For the variant C22G C29G C62U, the yeast fitness was ≤ 0.5.
Turning to C22G A36G A42G, the yeast fitness came out at 0.605.
On to C22A C27G G41A, for which the yeast fitness was 0.614.
Take C22A U47A: the yeast fitness is 0.629.
Consider C22G G41A G50U C62A G63C, for which the yeast fitness is ≤ 0.5.
Under C22G U32C U47C U53G stands ≤ 0.5.
